Results gathered from unrelated publications.
Target: Serine/threonine-protein kinase Nek6 (NEK6, Homo sapiens, UniProt Q9HC98)

FC(F)(F)Oc1cccc(-c2cnc3ccc(-c4ccncc4)nn23)c1
activity vs control (enzyme activity; inhibitor; radiometric; 1 µM): 92%

CCCS(=O)(=O)Nc1ccc(F)c(C(=O)c2c[nH]c3ncc(-c4ccc(Cl)cc4)cc23)c1F
inhibition (enzyme activity; inhibitor; 1 µM): < 10%

CC(C)CC(=O)N1CCc2nc(-c3ccc(Br)cc3)nc(N(C)Cc3ccccc3)c2C1
remaining binding (cell-free assay; competition with immobilised ligand; 0.1 µM): 100%

CCN(CC)CCNC(=O)c1c(C)[nH]c(/C=C2\C(=O)Nc3ccc(F)cc32)c1C
inhibition (enzyme activity; inhibitor; 0.3 µM): -14%

C[C@H](NC(=O)c1cnc2n1[C@](C)(Cc1ccc(C#N)cc1)C(=O)N2c1cc(Cl)c(F)c(Cl)c1)C(=O)NC1(c2ccccn2)CC1
remaining binding (cell-free assay; competition with immobilised ligand; 1 µM): 100%

Nc1ncnc2occ(-c3ccc(NC(=O)Nc4cc(C(F)(F)F)ccc4F)cc3)c12
remaining signal (cell-free assay; inhibitor; 20 µM): 0.15%

CCOCCn1cc(C(=O)Nc2ccc(-n3nc(-c4cccnc4)cc3C(F)(F)F)cn2)ccc1=O
remaining binding (cell-free assay; competition with immobilised ligand; 1 µM): 96%

COc1cc2ncnc(Nc3ccc(Oc4ccccc4)cc3C)c2cc1OC
inhibition (enzyme activity; inhibitor; 1 µM): -8%

N#CCCc1ccc2c(c1)-c1[nH]c3ccc([N+](=O)[O-])cc3c1CC(=O)N2
remaining signal (cell-free assay; 0.5 µM): 101%

CN1CC(Oc2cnc(C#N)cc2-c2ccn3nc(NC(=O)C4CC4)cc3c2)C1
inhibition (enzyme activity; inhibitor; 1 µM): 2%

CNC(=O)c1cc(Oc2ccc(NC(=O)Nc3ccc(Cl)c(C(F)(F)F)c3)cc2)ccn1
inhibition (enzyme activity; inhibitor; 0.3 µM): -13%

Cc1cc(-n2nc(Cc3cc(F)cc(C(F)(F)F)c3)nc2C)ccc1C(N)=O
remaining binding (cell-free assay; competition with immobilised ligand; 1 µM): 95%

Cc1cc(NC(=O)c2cccc3cc(-c4cccc5[nH]nc(N)c45)ccc23)ccc1F
activity vs control (enzyme activity; inhibitor; 0.1 µM): 99%
